The record followed here is ChEMBL document CHEMBL4325901, “Novel multitarget-directed ligands targeting acetylcholinesterase and σ1 receptors as lead compounds for treatment of Alzheimer's disease: Synthesis, evaluation, and structural characterization of their complexes with acetylcholinesterase” (Eur J Med Chem, 2019).

The target of test [1] is T1, Acetylcholinesterase (Homo sapiens, UniProt P22303). Kind of test: Inhibition of human erythrocytes AChE using acetylthiocholine iodide as substrate preincubated for 5 mins followed by substrate addition measured at 1 min time interval for 10 mins by Ellman's method. Background: In Ellman's method for cholinesterases, released thiocholine reacts with DTNB.
T1 sequence (P22303 whole entry): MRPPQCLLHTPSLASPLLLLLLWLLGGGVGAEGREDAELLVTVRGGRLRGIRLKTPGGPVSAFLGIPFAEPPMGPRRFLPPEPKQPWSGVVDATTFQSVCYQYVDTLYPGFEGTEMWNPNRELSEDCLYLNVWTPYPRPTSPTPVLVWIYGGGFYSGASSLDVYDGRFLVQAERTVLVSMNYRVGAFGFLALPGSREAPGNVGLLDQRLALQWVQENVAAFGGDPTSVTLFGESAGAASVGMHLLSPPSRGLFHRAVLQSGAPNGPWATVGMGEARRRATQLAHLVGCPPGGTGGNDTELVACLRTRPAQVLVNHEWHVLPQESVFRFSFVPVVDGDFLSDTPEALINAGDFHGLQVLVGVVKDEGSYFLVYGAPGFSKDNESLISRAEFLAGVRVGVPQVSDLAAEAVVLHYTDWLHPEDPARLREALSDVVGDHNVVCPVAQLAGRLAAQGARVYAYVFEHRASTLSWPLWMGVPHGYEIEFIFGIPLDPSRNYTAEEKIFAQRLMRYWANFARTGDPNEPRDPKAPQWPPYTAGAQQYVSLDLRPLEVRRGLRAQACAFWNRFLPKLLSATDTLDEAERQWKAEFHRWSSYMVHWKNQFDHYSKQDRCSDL
Test [2] deals with T2, 5-hydroxytryptamine receptor 4 (Homo sapiens, UniProt Q13639). The test can be described thus: Displacement of [3H]-GR113808 from recombinant human 5-HT4BR expressed in membranes at 1 uM after 60 mins relative to control. Put shortly: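 Crude membranes from a stable recombinant cell line expressing 5-HT4B were incubated in duplicate at 25 °C for 60 min with compound at 10^-6 or 10^-8 M and 0.2 nM [3H]-GR113808 in 25 mM Tris, pH 7.4. They were filtered through polyethylenimine-presoaked GF/C filters and washed three times with ice-cold Tris. Nonspecific binding was defined with serotonin.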
T2 sequence (Q13639 whole entry): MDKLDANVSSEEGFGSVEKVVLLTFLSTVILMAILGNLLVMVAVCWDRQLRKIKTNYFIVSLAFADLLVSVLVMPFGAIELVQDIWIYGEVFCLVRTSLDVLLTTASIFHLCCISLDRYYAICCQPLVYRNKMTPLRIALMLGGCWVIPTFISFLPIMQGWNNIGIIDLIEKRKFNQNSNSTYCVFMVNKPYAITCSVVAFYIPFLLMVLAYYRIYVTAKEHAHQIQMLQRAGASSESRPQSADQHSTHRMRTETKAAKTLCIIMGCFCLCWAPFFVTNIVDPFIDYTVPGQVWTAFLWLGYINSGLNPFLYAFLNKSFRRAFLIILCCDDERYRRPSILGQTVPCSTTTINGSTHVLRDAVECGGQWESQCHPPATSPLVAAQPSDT
(In general: Displacement assays read how much labelled ligand stays bound in the presence of the test substance.)

The target of test [3] is T2, 5-hydroxytryptamine receptor 4. The test can be described thus: Displacement of [3H]-GR113808 from recombinant human 5-HT4BR expressed in membranes after 60 mins.
The target in test [4] is Sigma non-opioid intracellular receptor 1 (Homo sapiens, UniProt Q99720). Kind of test: Displacement of [3H]-(+)-pentazocine from sigma-1 receptor in human Jurkat cell membranes after 2 hrs by liquid scintillation counting method.
Chain of Sigma non-opioid intracellular receptor 1 (Q99720 whole entry): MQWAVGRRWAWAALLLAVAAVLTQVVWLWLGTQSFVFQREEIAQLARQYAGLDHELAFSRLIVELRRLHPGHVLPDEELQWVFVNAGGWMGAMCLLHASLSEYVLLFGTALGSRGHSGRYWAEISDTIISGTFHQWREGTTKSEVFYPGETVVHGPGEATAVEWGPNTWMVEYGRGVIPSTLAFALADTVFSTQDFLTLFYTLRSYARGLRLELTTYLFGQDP
The target of test [5] is T2, 5-hydroxytryptamine receptor 4. Kind of test: Antagonist activity at 5-HT4R (unknown origin) expressed in CHO cells assessed as reduction in intracellular cAMP accumulation after 15 mins by radio-immunoassay. The test is classed as functional, cell-based. Background: Cyclic AMP is a second messenger, typically raised through Gs and lowered through Gi signalling.
Test [6] concerns the target T1, Acetylcholinesterase. The test can be described thus: Non-competitive inhibition of human erythrocytes AChE up to 1 uM using varying levels of acetylthiocholine iodide substrate preincubated for 5 mins followed by substrate addition measured at 1 min time interval for 10 mins by Lineweaver-Burk plot analysis.
Test [7] concerns the target T2, 5-hydroxytryptamine receptor 4. Kind of test: Agonist activity at 5-HT4R (unknown origin) expressed in CHO cells assessed as intracellular cAMP accumulation after 15 mins by radio-immunoassay. The test is classed as functional, cell-based. The method, boiled down:
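Stably transfected CHO cells grown to confluence, serum-starved 4 h, then preincubated 15 min in serum-free medium with 5 mM theophylline, 10 mM pargyline and […] to block endogenous 5-HT1B receptors. 5-HT or test compound added for a further 15 min. Stopped with ice-cold ethanol, 30 min at room temperature, ethanol fraction dried, cAMP quantified by competitive radioimmunoassay.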

The test system of test [8] is Mus musculus. Kind of test: Cognition enhancing effect in Swiss mouse assessed as protection against dizocilpine-induced long term non-spatial memory impairment by measuring increase in step-through latency at 0.1 mg/kg, ip pretreated for 10 mins followed by dizocilpine treatment and measured after 20 mins by passive avoidance test relative to control. The test is classed as functional. Put shortly: (§1)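 Male Swiss mice, 6 weeks, 32 g, groups of 12e16. Compounds dissolved in 10% DMSO in saline, diluted in saline; vehicle 2% DMSO in saline. Given IP 10 min before dizocilpine 0.15 mg/kg IP, 20 min before Y-maze session (alternation % and arm entries) or passive-avoidance training (footshock 3 s on entering dark compartment; step-through latency).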

The test system of test [9] is Mus musculus. The test can be described thus: Cognition enhancing effect in Swiss mouse assessed as protection against dizocilpine-induced spatial memory impairment by measuring spontaneous alternation performance at 0.1 to 1 mg/kg, ip pretreated for 10 mins followed by dizocilpine treatment and measured after 20 mins by Y-maze test. In kind it is functional, organism-based. The method, boiled down: as §1

Molecules are shown by their SMILES. Activity calls are given as the source filed them. No cut-off for these calls is given here.

As usually defined, the IC50 is the midpoint of a concentration-inhibition curve. By inhibition is commonly meant the drop in the measured response relative to a control, in per cent. The Ki is a measure of affinity in units of concentration, obtained from inhibition or displacement. In turn, `O=C(CCC1CCN(CC2CCCC2)CC1)c1ccc2[nH]ccc2c1` returned an IC50 against Acetylcholinesterase [1] of 94 nM. In test [2], the inhibition stood at 100%. Besides, in [3], the Ki came out at 25 nM.

`COc1c(C(=O)CCC2CCN(CC3CCCCC3)CC2)cc(Cl)c2[nH]ccc12`: the values for the Ki in test [4] and in [3] were 5.1 nM and 40.9 nM, respectively. Also, the inhibition result (in test [5]; at Acetylcholinesterase [6]) was “Active” each time. Also, the IC50 against Acetylcholinesterase [1] stood at 91.4 nM. Further, the inhibition in [2] was 100%.

Turning to `COc1c(C(=O)CCC2CCN(Cc3ccccc3)CC2)cc(Cl)c2[nH]ccc12`, the inhibition constant Ki in [4] came out at 5.7 nM; in test [3], 150 nM. At Acetylcholinesterase [1], this compound returned an IC50 of 20.4 nM. For the same compound, in test [2], the inhibition was 96%.

As to `CCCCN1CCC(CCC(=O)c2cc(Cl)c(N)cc2OC)CC1`, the inhibition in test [2] stood at 100%.

Compound `COc1c(C(=O)CCC2CCN(CC3CCCCC3)CC2)cc(Cl)c2c1ccn2S(=O)(=O)c1ccccc1` came in with an IC50 at Acetylcholinesterase [1] of 559 nM. For the same compound, the inhibition in [2] stood at 62%.

`O=C(CCC1CCN(CC2CCCCC2)CC1)c1ccc2[nH]ccc2c1` registered an IC50 against Acetylcholinesterase [1] of 51 nM. The inhibition in test [2] was 100%. Moreover, the Ki in test [3] came to 37.5 nM.

In the case of `COc1c(C(=O)CCC2CCN(CC3CCCCC3)CC2)ccc2[nH]ccc12`, the IC50 on Acetylcholinesterase [1] turned out to be 40 nM. Further, in test [2], the inhibition came out at 100%. Also, in [3], the Ki worked out at 51 nM.

With `COc1c(C(=O)CCC2CCN(CC3CCCCC3)CC2)cc(Cl)c2c1ccn2C`, the IC50 at Acetylcholinesterase [1] turned out to be 84.4 nM.

For `O=C(CCC1CCN(Cc2ccccc2)CC1)c1ccc2[nH]ccc2c1`, the Ki in test [4] amounted to 3.3 nM; in [3], 169 nM. Half-maximal inhibition at Acetylcholinesterase [1] (IC50) required 13.3 nM. Moreover, in test [2], the inhibition is 90%.

As for `COc1c(C(=O)CCC2CCN(CC3CCCCC3)CC2)cc(Cl)c2c1ccn2Cc1ccccc1`, on Acetylcholinesterase [1], the IC50 was 261 nM.

For the compound `CCCCN1CCC(CCC(=O)c2ccc3[nH]ccc3c2)CC1`, the IC50 against Acetylcholinesterase [1] was 716 nM. The inhibition in test [2] amounted to 97%. Further, the Ki in test [3] came out at 49.6 nM.

Take `COc1cc(N)c(Cl)cc1C(=O)CCC1CCN(CC2CCCCC2)CC1`: the Ki in test [4] is 51 nM. In addition, in test [7], the outcome was Active.

For the compound `COc1c(C(=O)CCC2CCN(Cc3ccccc3)CC2)cc(Cl)c2[nH]c([Si](C)(C)C)cc12`, on Acetylcholinesterase [1], the IC50 is 275 nM. Moreover, the inhibition in [2] is 62%.

For `O=C(CCC1CCN(CC2CCCCC2)CC1)c1cc(Cl)c2[nH]ccc2c1`, the Activity in the test on Mus musculus [8] came out at 40%. The Ki in test [4] came to 5.1 nM; in [3] it was 37.5 nM. In addition, the result with Mus musculus [9] was inactive. At Acetylcholinesterase [1], this compound had an IC50 of 28.8 nM. The inhibition in test [2] is 100%.

Turning to `COc1cc2c(cc1OC)C(=O)C(CC1CCN(Cc3ccccc3)CC1)C2` (centres undefined), in test [2], the inhibition came out at 10%.

`O=C(CCC1CCN(CC2CCCCC2)CC1)c1ccc2c(ccn2Cc2ccccc2)c1`: on Acetylcholinesterase [1], it took 133 nM to reach half-maximal inhibition (IC50). In addition, the inhibition in test [2] was determined as 42%.
